Calls of active or inactive are those of the source. The rule behind the calls is not given here.

Assay [1] has as its target Proto-oncogene tyrosine-protein kinase Src (Homo sapiens, UniProt P12931).
Assay [2] deals with HepG2. Nature of the assay: cells. The following applies: Homo sapiens, HepG2, 72 h.
For assay [3], the system named is MDA-MB-231. Description: cells. The settings on record: Homo sapiens, MDA-MB-231, 72 h.
In assay [4] the test system is MDA-MB-231. Nature of the assay: Antitumor activity against human MDA-MB-231 cells xenografted in SCID mouse assessed as tumor growth inhibition at 10 mg/kg/week, iv administered for 18 days measured every 3 days during compound dosing. In kind it is functional, organism-based. The gist of the method: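 SCID mice (5–6 weeks) given subcutaneous injections of 5 ×10^6 MDA-MB-231 cells; at 150–200 mm3 tumors, randomized into 6 groups of 6; oral daily dosing (vehicle 25% PEG400 + 5% DMSO in sterile water), paclitaxel 10 mg/kg/week by tail vein; tumors measured every 3 days, volume = ab²/2; side effects monitored daily.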
Background: A xenograft is tissue or cells of one species grown in another, often human tumour cells in immunodeficient mice.

The test system of assay [5] is MDA-MB-231. Description: Potency index, ratio of dasatinib IC50 to compound IC50 for human MDA-MB-231 cells. In kind it is functional.
For assay [6], the system named is MDA-MB-231. Nature of the assay: Potency index, ratio of ponatinib IC50 to compound IC50 for human MDA-MB-231 cells. Format: functional.
For assay [7], the system named is MDA-MB-231. Nature of the assay: Induction of apoptosis in human MDA-MB-231 cells assessed as early apoptotic cells at 0.3 uM after 48 hrs by annexin V-FITC/propidium iodide staining-based flow cytometric analysis (reference value: […]). In kind it is functional. On the technique in general: In flow cytometry, cells or beads pass a laser one at a time.
The test system of assay [8] is MDA-MB-231. Description: Induction of apoptosis in human MDA-MB-231 cells assessed as late apoptotic cells at 0.3 uM after 48 hrs by annexin V-FITC/propidium iodide staining-based flow cytometric analysis (reference value: 4.25%). In kind it is functional.
The test system of assay [9] is MDA-MB-231. Nature of the assay: Induction of apoptosis in human MDA-MB-231 cells assessed as viable cells at 0.3 uM after 48 hrs by annexin V-FITC/propidium iodide staining-based flow cytometric analysis (reference value: 94.4%). In kind it is functional. The settings on record: MDA-MB-231, 48 h, read-out: Activity.
The test system of assay [10] is MDA-MB-231. Description: Cell cycle arrest in human MDA-MB-231 cells assessed as accumulation at G0/G1 phase at 0.3 uM after 24 to 48 hrs by flow cytometric analysis. In kind it is functional, cell-based.
For assay [11], the system named is MDA-MB-231. Description: Antimigratory activity against human MDA-MB-231 cells at 0.03 to 0.3 uM after 20 hrs by wound healing assay. Format: functional, cell-based. The gist of the method: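 MDA-MB-231 monolayers grown to confluence, scratched with a sterile pipet tip, rinsed with saline, then kept in DMEM containing vehicle or compound; wound images taken after 20 h and analysed.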

For assay [12], the system named is MDA-MB-231. Description: Antiinvasive activity against human MDA-MB-231 cells at 0.1 uM after 24 hrs by transwell assay. In kind it is functional, cell-based.
The test system of assay [13] is MDA-MB-231. Description: Inhibition of ERK phosphorylation in human MDA-MB-231 cells at 0.001 to 1 uM after 20 hrs by Western blot analysis. Format: cell-based. The method in brief: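 MDA-MB-231 cells exposed to a concentration series for 20 h at 37 °C, then washed in ice-cold saline and lysed in RIPA buffer with protease cocktail. Lysates were cleared at 12 000 rpm for 10 min at 4 °C and protein measured by Bradford. Equal protein was run on SDS-PAGE, transferred to PVDF and immunoblotted for phospho-proteins.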
For orientation: A western blot detects proteins with antibodies after separation by electrophoresis.

In assay [14] the test system is MDA-MB-231. Nature of the assay: Effect on AKT phosphorylation in human MDA-MB-231 cells at 0.001 to 1 uM after 20 hrs by Western blot analysis. In kind it is cell-based. The gist of the method:
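MDA-MB-231 cells exposed to a concentration series for 20 h at 37 °C, lysed in RIPA with protease inhibitor cocktail, cleared by centrifugation, protein quantified by Bradford, resolved by SDS-PAGE, transferred to PVDF and immunoblotted.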

Assay [15] concerns MDA-MB-231. Nature of the assay: Antiproliferative activity against human MDA-MB-231 cells assessed as inhibition of colony formation at >0.01 uM after 12 days by crystal violet staining-based assay. In kind it is functional, cell-based. The method in brief:
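MDA-MB-231 cells plated at 5000 per well and treated the next day with vehicle or compound, medium refreshed every 4 days; after 12 days, colonies fixed in methanol, crystal violet stained and photographed.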

Assay [16] relates to MDA-MB-231. Nature of the assay: Antitumor activity against human MDA-MB-231 cells xenografted in SCID mouse assessed as tumor growth inhibition at 40 mg/kg/day administered for 18 days measured every 3 days during compound dosing. In kind it is functional, organism-based.
Assay [17] deals with MDA-MB-231. Description: Induction of apoptosis in human MDA-MB-231 cells assessed as early apoptotic cells at 0.3 uM after 24 hrs by annexin V-FITC/propidium iodide staining-based flow cytometric analysis (reference value: 1.58%). In kind it is functional.
The subject of assay [18] is MDA-MB-231. Nature of the assay: Induction of apoptosis in human MDA-MB-231 cells assessed as late apoptotic cells at 0.3 uM after 24 hrs by annexin V-FITC/propidium iodide staining-based flow cytometric analysis (reference value: 2.67%). In kind it is functional.
Assay [19] concerns MDA-MB-231. Nature of the assay: Induction of apoptosis in human MDA-MB-231 cells assessed as viable cells at 0.3 uM after 24 hrs by annexin V-FITC/propidium iodide staining-based flow cytometric analysis (reference value: 95.5%). Format: functional. The settings on record: MDA-MB-231, 24 h, read-out: Activity.

Sequence of Proto-oncogene tyrosine-protein kinase Src (P12931 2-536 limits assumed): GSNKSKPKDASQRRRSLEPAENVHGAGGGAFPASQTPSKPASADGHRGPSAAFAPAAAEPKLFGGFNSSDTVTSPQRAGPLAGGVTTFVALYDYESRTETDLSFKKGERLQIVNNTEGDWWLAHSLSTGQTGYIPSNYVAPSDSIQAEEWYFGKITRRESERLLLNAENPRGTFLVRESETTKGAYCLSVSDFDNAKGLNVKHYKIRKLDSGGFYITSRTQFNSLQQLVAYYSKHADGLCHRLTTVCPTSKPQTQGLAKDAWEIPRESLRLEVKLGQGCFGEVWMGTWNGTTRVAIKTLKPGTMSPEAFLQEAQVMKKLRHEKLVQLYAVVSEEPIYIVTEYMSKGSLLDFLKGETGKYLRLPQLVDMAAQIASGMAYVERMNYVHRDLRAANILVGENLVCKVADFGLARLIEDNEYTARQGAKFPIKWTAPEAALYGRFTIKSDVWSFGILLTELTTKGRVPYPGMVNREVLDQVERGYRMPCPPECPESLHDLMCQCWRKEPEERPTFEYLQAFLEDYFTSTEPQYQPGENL

Usually IC50 stands for the concentration needed to halve the response being measured. Regarding `Cc1ccc(C(=O)Nc2ccc(CN3CCN(C)CC3)c(C(F)(F)F)c2)cc1C#Cc1nn(C2CCNCC2)c2ncnc(N)c12`, the figures for the IC50 in assay [1] and in assay [2] were 12 nM and above 5000 nM, respectively.
In the case of `Cc1ccc(C(=O)Nc2ccc(CN3CCOCC3)c(C(F)(F)F)c2)cc1C#Cc1nn(C(C)C)c2ncnc(N)c12`, the half-inhibitory concentration (IC50) in assay [1] was 21 nM; in assay [3] it was 1520 nM; in assay [2] it was above 5000 nM.
Taken in the same sequence, the figures for `Cc1ccc(C(=O)Nc2ccc(CN3CCN(C)CC3)c(Cl)c2)cc1C#Cc1nn(C(C)C)c2ncnc(N)c12` were 2 nM, 57 nM and 3540 nM.
Regarding `Cc1ccc(C(=O)Nc2ccc(CN3CCN(C)CC3)c(C(F)(F)F)c2)cc1C#Cc1cnc2cccnn12` [PONATINIB], the results for the IC50 in [3] and in assay [2] were 156 nM and above 5000 nM, respectively.
The matching figures for `CCn1nc(C#Cc2cc(C(=O)Nc3ccc(CN4CCN(C)CC4)c(C(F)(F)F)c3)ccc2F)c2c(N)ncnc21`: 1740 nM and above 5000 nM.
`CCn1nc(C#Cc2cc(C(=O)Nc3ccc(CN4CCN(C)CC4)c(C(F)(F)F)c3)ccc2C(C)C)c2c(N)ncnc21`: the IC50 in assay [1] was 1410 nM; in [3], 1220 nM; in assay [2], above 5000 nM.
As for `CCn1nc(C#Cc2cc(C(=O)Nc3ccc(CN4CCN(C)CC4)c(C(F)(F)F)c3)ccc2Cl)c2c(N)ncnc21`, the figures for the IC50 in [3] and in [2] were 52 nM and above 5000 nM, respectively.
Taken in the same sequence, the figures for `C=CC(=O)N1CCC(n2nc(C#Cc3cc(C(=O)Nc4ccc(CN5CCN(C)CC5)c(C(F)(F)F)c4)ccc3C)c3c(N)ncnc32)CC1` were 14 nM and above 5000 nM.
The matching figures for `Cc1ccc(C(=O)Nc2ccc(CN3CCN(C)CC3)c(C(F)(F)F)c2)cc1C#Cc1nn(C2CCCC2)c2ncnc(N)c12`: 65 nM and above 5000 nM.
The matching figures for `CCn1nc(C#Cc2cccc(C(=O)Nc3ccc(CN4CCN(C)CC4)c(C(F)(F)F)c3)c2)c2c(N)ncnc21`: 24 nM and above 5000 nM.
On to `CC(=O)O[C@H]1C(=O)[C@@]2(C)[C@H]([C@H](OC(=O)c3ccccc3)[C@]3(O)C[C@H](OC(=O)[C@H](O)[C@@H](NC(=O)c4ccccc4)c4ccccc4)C(C)=C1C3(C)C)[C@]1(OC(C)=O)CO[C@@H]1C[C@@H]2O`, for which the TGI result in assay [4] was “Active”.
For the compound `CCn1nc(C#Cc2cc(C(=O)Nc3ccc(CN4CCN(C)CC4)c(C(F)(F)F)c3)ccc2OC)c2c(N)ncnc21`, the IC50 in [3] is 321 nM; in assay [2], 4640 nM.
Taken in the same sequence, the figures for `Cc1ccc(C(=O)Nc2ccc(CN3CCN(C)CC3)c(C(F)(F)F)c2)cc1C#Cc1nn(C2CCC2)c2ncnc(N)c12` were 28 nM and above 5000 nM.
The matching figures for `Cc1ccc(C(=O)Nc2ccc(CN3CCN(C)CC3)c(C(F)(F)F)c2)cc1C#Cc1nn(C2CCN(C(=O)OC(C)(C)C)CC2)c2ncnc(N)c12`: 145 nM and above 5000 nM.
The matching figures for `COCn1nc(C#Cc2cc(C(=O)Nc3ccc(CN4CCN(C)CC4)c(C(F)(F)F)c3)ccc2C)c2c(N)ncnc21`: 51 nM and above 5000 nM.
`Cc1ccc(C(=O)Nc2ccc(CN3CCN(CCO)CC3)c(C(F)(F)F)c2)cc1C#Cc1nn(C(C)C)c2ncnc(N)c12`: the IC50 in [1] is 4 nM; in assay [3], 50 nM; in assay [2], 1770 nM.
Turning to `Cc1ccc(C(=O)Nc2ccc(CN3CCN(C)CC3)c(C(F)(F)F)c2)cc1C#Cc1nn(C(C)C)c2ncnc(N)c12`, the half-inhibitory concentration (IC50) in assay [1] was 2 nM; in assay [3], 69 nM; in assay [2] it was above 5000 nM. For the same compound, the “Ratio IC50” value in assay [5] and in assay [6] was 2.5 throughout.
With `CCc1ccc(C(=O)Nc2ccc(CN3CCN(C)CC3)c(C(F)(F)F)c2)cc1C#Cc1nn(CC)c2ncnc(N)c12`, the IC50 is 418 nM in assay [3] and above 5000 nM in assay [2].
In the case of `CCN1CCN(Cc2ccc(NC(=O)c3ccc(C)c(C#Cc4nn(C(C)C)c5ncnc(N)c45)c3)cc2C(F)(F)F)CC1`, the IC50 in assay [1] was 2 nM; in assay [3], 56 nM; in assay [2], above 5000 nM.
Taken in the same sequence, the figures for `Cc1ccc(C(=O)Nc2ccc(CN3CCN(C)CC3)c(Br)c2)cc1C#Cc1nn(C(C)C)c2ncnc(N)c12` were 1 nM, 40 nM and 1830 nM.
Turning to `Cc1ccc(C(=O)Nc2ccc(CN3CCN(C)CC3)c(C(F)(F)F)c2)cc1C#Cc1nn(C)c2ncnc(N)c12`, the figures for the IC50 in assay [3] and in assay [2] were 20 nM and above 5000 nM, respectively.
The matching figures for `CCn1nc(C#Cc2cc(C(=O)Nc3ccc(CN4CCN(C)CC4)c(C(F)(F)F)c3)ccc2O)c2c(N)ncnc21`: above 5000 nM and above 5000 nM.
With `Cc1ccc(C(=O)Nc2cccc(C(F)(F)F)c2)cc1C#Cc1nn(C(C)C)c2ncnc(N)c12`, the IC50 in assay [3] was 103 nM; in assay [2], above 5000 nM.
Turning to `Cc1nc(Nc2ncc(C(=O)Nc3c(C)cccc3Cl)s2)cc(N2CCN(CCO)CC2)n1.O` [DASATINIB], the Activity in [7] is recorded as 6.31%; in [8], 9.84%; in [17], 2.64%; in [18] it was 4.73%. Moreover, the viability at 0.3 µM is 82.9% in assay [9] and 90.4% in assay [19]. In addition, the outcome in assay [10], in [11] and in [12] was Active. For the same compound, in assay [13], the inhibition result was “inactive”. In addition, in assay [14], the outcome was inactive. Moreover, in [15], the inhibition entry was “Active”. The TGI entry in assay [16] was “Active”. The IC50 is 178 nM in assay [3] and above 5000 nM in assay [2].
On to `Cc1ccc(C(=O)Nc2ccc(CN3CCN(C)CC3)cc2)cc1C#Cc1nn(C(C)C)c2ncnc(N)c12`, for which the IC50 turned out to be 270 nM in assay [3] and 4700 nM in assay [2].

The record behind these values is ChEMBL document CHEMBL3425429.
